In ChEMBL document CHEMBL1146334, “3D-Quantitative structure-activity relationships of synthetic antileishmanial ring-substituted ether phospholipids” (Bioorg Med Chem, 2007):

Legend:
[1] = system: Leishmania infantum; experiment: Antileishmanial activity against Leishmania infantum LEM235 by MTT assay; assay type: functional, organism-based
[2] = system: Leishmania donovani; experiment: Antileishmanial activity against Leishmania donovani LEM703 by MTT assay; assay type: functional, organism-based
[3] = system: THP-1; experiment: Cytotoxicity against human THP1 cells after 72 hrs; assay type: functional, cell-based; details: THP-1, 72 h
In short: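 THP1 cells at 1 × 10^6 cells/ml were exposed to test concentrations of 50 to 156 for 72 h. About 4 × 10^6 cells were then stained with PI (10 µg/ml) and SYBR-14 (0.1 mg/ml) in HEPES/NaCl/BSA buffer, pH 7.4, for 30 min at 37 °C. Flow cytometry used 488 nm excitation, analysed at least 10,000 cells, excluded autofluorescence and debris, and each experiment was repeated twice.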

[4] = Toxicity against red blood cells assessed as hemolytic activity; assay type: cell-based, Erythrocyte; details: human
In short: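 Human red cells from EDTA blood of healthy volunteers were washed thrice in PBS and mixed 1:1 with compound in PBS, 100 to 6.25, for 1 h at 37 °C. After centrifugation at 800g for 10 min, supernatant absorbance was read at 550 nm against 625 nm. % hemolysis = (A − A0)/(Amax − A0) × 100, with PBS as background and water as 100%. HC50 is the concentration giving 50% hemolysis.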

Row | SMILES | IC50 [1] [µM] | IC50 [2] [µM] | IC50 [3] [µM] | HC50 [4] [µM]
1 | CCCCCCCCCCCCCCCC=C1CCC(OCCOP(=O)([O-])OCC[N+]2(C)CCCCC2)CC1 (stereo not given) | 6.5 | 22 | 25.7 | > 100
2 | C[N+]1(CCOP(=O)([O-])OCCCCCCCCCCC=C2CCCCC2)CCOCC1 | 22.8 | 8.25 |  | 
3 | C[N+]1(CCOP(=O)([O-])OCCOC2CCCCC2)CCOCC1 | > 100 | > 100 |  | 
4 | C[N+]1(CCOP(=O)([O-])OCCCCCCCCCCC=C2CCCCC2)CCCCC1 | 47.6 | 8.7 |  | > 100
5 | C[N+]1(CCOP(=O)([O-])OCCCCCCCCCCC=C2C3CC4CC(C3)CC2C4)CCCCC1 | 22.6 | 5.41 | 169 | > 100
6 | C[N+](C)(C)CCOP(=O)([O-])OCCCCCCCCCCCC1CCCCC1 | 8.4 | 10.3 | 35.5 | > 100
7 | CCCCCCCCCCCC=C1CCC(OCCOP(=O)([O-])OCC[N+]2(C)CCCCC2)CC1 (stereo not given) | 23.1 | 22 |  | 
8 | C[N+](C)(C)CCOP(=O)([O-])OCCOC1CCCCC1 | > 100 | > 100 |  | 
9 | C[N+]1(CCOP(=O)([O-])OCCCCCCCCCCC=C2C3CC4CC(C3)CC2C4)CCOCC1 | 6.64 | 5.09 | 37.4 | > 100
10 | C[N+](C)(C)CCOP(=O)([O-])OCCCCC=C1CCCCC1 | > 100 | > 100 |  | 
11 | CCCCCCCCCCCC=C1CCC(OCCOP(=O)([O-])OCC[N+](C)(C)C)CC1 (stereo not given) | 3.25 | 7.08 | 26 | 40.6
12 | CCCCCCCCCCCCCC=C1CCC(OCCOP(=O)([O-])OCC[N+](C)(C)C)CC1 (stereo not given) | 5.25 | 3.91 | 20.2 | > 100
13 | C[N+]1(CCOP(=O)([O-])OCCCCC=C2CCCCC2)CCOCC1 | > 100 | > 100 |  | 
14 | CCCCCCCCCCCC=C1CCC(OCCOP(=O)([O-])OCC[N+]2(C)CCOCC2)CC1 (stereo not given) | 16.5 | 50.7 |  | > 100
15 | C[N+](C)(C)CCOP(=O)([O-])OCCCCCCCCCCC=C1CCCCC1 | 5.2 | 2.4 | 31.3 | 68.3
16 | CCCCCCCCCCCCCCCC=C1CCC(OCCOP(=O)([O-])OCC[N+](C)(C)C)CC1 (stereo not given) | 21.2 | 45.1 |  | > 100
17 | C[N+]1(CCOP(=O)([O-])OCCCCC=C2CCCCC2)CCCCC1 | > 100 | > 100 |  | 

Row | SMILES | IC50 [1] [µM] | IC50 [2] [µM] | IC50 [3] [µM] | HC50 [4] [µM]
18 | C[N+]1(CCOP(=O)([O-])OCCCCC=C2C3CC4CC(C3)CC2C4)CCCCC1 | > 100 | > 100 |  | 
19 | C[N+](C)(C)CCOP(=O)([O-])OCCCCCCCCCCC=C1C2CC3CC(C2)CC1C3 | 6.75 | 3.16 | 59.5 | > 100
20 | CCCCCCCCCCCCCCCC=C1CCC(OCCOP(=O)([O-])OCC[N+]2(C)CCOCC2)CC1 (stereo not given) | 3.7 | 16.2 | 18.9 | > 100
21 | CCCCCCCCCCCCCC=C1CCC(OCCOP(=O)([O-])OCC[N+]2(C)CCOCC2)CC1 (stereo not given) | 15.5 | 38.6 | 20.4 | 58.8
22 | C[N+](C)(C)C1CCCC1OP(=O)([O-])OCCCCCCCCCCC=C1C2CC3CC(C2)CC1C3 (stereo not given) | 38 | 3.92 | 75 | > 100
23 | C[N+](C)(C)C1CCCC1OP(=O)([O-])OCCCCCCCCCCC=C1CCCCC1 (stereo not given) | > 100 | 8.56 | 30.7 | 76.3
24 | C[N+](C)(C)CCOP(=O)([O-])OCCCCCC1C2CC3CC(C2)CC1C3 (stereo not given) | > 100 | 4.02 | 59.5 | > 100
25 | C[N+](C)(C)CCOP(=O)([O-])OCCCCCCCCCCCC1C2CC3CC(C2)CC1C3 (stereo not given) | 5.97 | 2.88 | 169 | > 100
26 | C[N+](C)(C)C1CCCCC1OP(=O)([O-])OCCCCCCCCCCC=C1CCCCC1 (stereo not given) | > 100 | 26.3 |  | 59.8
27 | CCCCCCCCCCCCCC=C1CCC(OCCOP(=O)([O-])OCC[N+]2(C)CCCCC2)CC1 (stereo not given) | 11.4 | 29.7 | 65 | > 100
28 | C[N+]1(CCOP(=O)([O-])OCCOC2CCCCC2)CCCCC1 | > 100 | > 100 |  | 
29 | C[N+]1(CCOP(=O)([O-])OCCCCC=C2C3CC4CC(C3)CC2C4)CCOCC1 | > 100 | 46.9 |  | 
30 | C[N+](C)(C)C1CCCCC1OP(=O)([O-])OCCCCCCCCCCC=C1C2CC3CC(C2)CC1C3 (stereo not given) | > 100 | 16.6 | 39.7 | 66.6
31 | CCCCCCCCCCCCC1CCC(OCCOP(=O)([O-])OCC[N+](C)(C)C)CC1 (stereo not given) | 5.65 | 9.49 | 22.2 | 75.7
32 | C[N+](C)(C)CCOP(=O)([O-])OCCCCC=C1C2CC3CC(C2)CC1C3 | > 100 | 4.99 | > 500 | > 100
33 | CCCCCCCCCCCCCCCCOP(=O)([O-])OCC[N+](C)(C)C [MILTEFOSINE] |  |  |  | 38.3
